In PMC11145139 (RSC Advances, 2024):
In brackets after ≈: the same amount, converted by molar mass. Residues, ends and D or L forms follow the SMILES beside them.

Experiments:
Assay type in all cases: cell-based
[1] = test system: Escherichia coli MTCC 443; test: Antibacterial activity, Mueller Hinton Broth microdilution MIC; details: for Potency relative to standard drug Ampicillin against E. coli: ratio of MIC values vs Ampicillin (MIC 100 μg mL^−1)
[2] = test system: Streptococcus pyogenes MTCC 442; test: as above; details: ratio of MIC values vs standard drug (MIC 100 μg mL^−1)
[3] = test system: Staphylococcus aureus MTCC 96; test: as above; details: vs Ampicillin (MIC 250 μg mL^−1)
[4] = test system: Pseudomonas aeruginosa MTCC 1688; test: as above; details: ratio of MIC values vs Ampicillin (MIC 100 μg mL^−1)
[5] = test system: Aspergillus niger MTCC 282; test: Antifungal activity, Muller Hinton Broth dilution MIC; details: for MIC (anti-fungicidal activity) A. n.: Aspergillus niger MTCC 282, Muller Hinton Broth dilution, Sabouraud's dextrose broth, 28 °C, aerobic, 48 hours, triplicate experiments
Outline: (§1)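 Broth dilution in Mueller Hinton medium. Test compounds were screened in triplicate at 1000, 500, 250 and 200 μg mL−1; actives were diluted further and retested. Fungal growth was followed in Sabouraud's dextrose broth at 28 °C, aerobic, for 48 h. MIC was taken as the lowest concentration preventing visible growth. Nystatin served as reference standard. Stocks were kept at −70 °C in trypticase-soy broth with 20% glycerol and subcultured three times before use.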

[6] = test system: Candida albicans MTCC 227; test: as above; details: for MIC (anti-fungicidal activity) C. a.: Candida albicans MTCC 227, Muller Hinton Broth dilution, Sabouraud's dextrose broth, 28 °C, aerobic, 48 hours, triplicate experiments
Outline: as §1

[7] = vs Nystatin (active at 100 μg mL^−1)

With `CC1(C)S[C@@H]2[C@H](NC(=O)[C@H](N)c3ccccc3)C(=O)N2[C@H]1C(=O)O` [Ampicillin, reference compound] the MIC ([1]; Escherichia coli, MTCC443, 48 h, read-out: MIC (anti-bacterial activity) E. c.) was 100 µg/mL (≈ 286 µM).

`CC(C)[C@H](N)C(=O)N[C@@H](CS)C(=O)N1CCC[C@H]1C(=O)N[C@@H](Cc1c[nH]cn1)C(=O)N[C@@H](CCCNC(=N)N)C(=O)N[C@@H](CS)C(=O)O` [Compound 7c, H-Val-Cys-Pro-His-Arg-Cys-OH] (H-VCPHRC-OH) was tested, and the “Potency relative to standard drug Ampicillin against Streptococcus pyogenes” value [2] was 2 times, the “Potency relative to control drug Ampicillin against Staphylococcus aureus” value [3] was “almost twice potent” and the “Potency relative to standard drug Ampicillin against P. aeruginosa” value [4] was 2 times. For the same compound, the “MIC (anti-fungicidal activity) A. n.” value [5] was 40 µg/mL (≈ 56 µM), the “MIC (anti-fungicidal activity) C. a.” value [6] was 35 µg/mL (≈ 49 µM) and the “Potency relative to standard drug Ampicillin against E. coli” value [1] was 2.5 times.

With `N=C(N)NCCC[C@H](NC(=O)[C@H](Cc1c[nH]cn1)NC(=O)[C@@H]1CCCN1C(=O)[C@H](CS)NC(=O)CN)C(=O)N[C@@H](CS)C(=O)O` [Compound 7a, H-Gly-Cys-Pro-His-Arg-Cys-OH] (H-GCPHRC-OH) the “MIC (anti-fungicidal activity) A. n.” value [5] was 65 µg/mL (≈ 96.8 µM) and the “MIC (anti-fungicidal activity) C. a.” value [6] was 60 µg/mL (≈ 89.3 µM).

For `CC(C)C[C@H](N)C(=O)N[C@@H](CS)C(=O)N1CCC[C@H]1C(=O)N[C@@H](Cc1c[nH]cn1)C(=O)N[C@@H](CCCNC(=N)N)C(=O)N[C@@H](CS)C(=O)O` [Compound 7d, H-Leu-Cys-Pro-His-Arg-Cys-OH] (H-LCPHRC-OH), the “Potency relative to standard drug Ampicillin against Streptococcus pyogenes” value [2] was “five time more potent”, the “Potency relative to standard drug Ampicillin against P. aeruginosa” value [4] was 2.5 times and the “MIC (anti-fungicidal activity) A. n.” value [5] was 35 µg/mL (≈ 48.1 µM). For the same compound, the “Potency relative to Nystatin against Aspergillus niger” value [5, 7] was “almost three times more potent”, the “MIC (anti-fungicidal activity) C. a.” value [6] was 20 µg/mL (≈ 27.5 µM) and the “Potency relative to Nystatin against Candida albicans” value [6, 7] was “five times more potent”. For the same compound, the “Potency relative to standard drug Ampicillin against E. coli” value [1] was 4 times.

In the case of `N=C(N)NCCC[C@H](NC(=O)[C@H](Cc1c[nH]cn1)NC(=O)[C@@H]1CCCN1C(=O)[C@H](CS)NC(=O)[C@@H](N)Cc1ccc(O)cc1)C(=O)N[C@@H](CS)C(=O)O` [Compound 7f, H-Tyr-Cys-Pro-His-Arg-Cys-OH] (H-YCPHRC-OH), the “Potency relative to control drug Ampicillin against Staphylococcus aureus” value [3] is reported as “almost twice potent”, the “Potency relative to standard drug Ampicillin against P. aeruginosa” value [4] is reported as 2 times and the “MIC (anti-fungicidal activity) A. n.” value [5] is reported as 50 µg/mL (≈ 64.3 µM). The “MIC (anti-fungicidal activity) C. a.” value [6] was 40 µg/mL (≈ 51.4 µM) and the “Potency relative to standard drug Ampicillin against E. coli” value [1] was “around 2 times”.

`N=C(N)NCCC[C@H](NC(=O)[C@H](Cc1c[nH]cn1)NC(=O)[C@@H]1CCCN1C(=O)[C@H](CS)NC(=O)[C@@H]1CCCN1)C(=O)N[C@@H](CS)C(=O)O` [Compound 7e, H-Pro-Cys-Pro-His-Arg-Cys-OH] (H-PCPHRC-OH) was tested, and the “Potency relative to control drug Ampicillin against Staphylococcus aureus” value [3] was “almost twice potent”, the “MIC (anti-fungicidal activity) A. n.” value [5] was 55 µg/mL (≈ 77.3 µM) and the “MIC (anti-fungicidal activity) C. a.” value [6] was 50 µg/mL (≈ 70.2 µM). For the same compound, the “Potency relative to standard drug Ampicillin against E. coli” value [1] was “around 2 times”.

With `C[C@H](N)C(=O)N[C@@H](CS)C(=O)N1CCC[C@H]1C(=O)N[C@@H](Cc1c[nH]cn1)C(=O)N[C@@H](CCCNC(=N)N)C(=O)N[C@@H](CS)C(=O)O` [Compound 7b, H-Ala-Cys-Pro-His-Arg-Cys-OH] (H-ACPHRC-OH) the “Potency relative to control drug Ampicillin against Staphylococcus aureus” value [3] was “almost twice potent”, the “Potency relative to standard drug Ampicillin against P. aeruginosa” value [4] was 2 times and the “MIC (anti-fungicidal activity) A. n.” value [5] was 50 µg/mL (≈ 72.9 µM). The “MIC (anti-fungicidal activity) C. a.” value [6] was 55 µg/mL (≈ 80.2 µM) and the “Potency relative to standard drug Ampicillin against E. coli” value [1] was “around 2 times”.

`C[C@@H]1[C@H](O)[C@@H](C)/C=C/C=C/CC/C=C/C=C/C=C/C=C/C(O[C@H]2O[C@H](C)[C@@H](O)[C@H](N)[C@@H]2O)CC2O[C@](O)(CC(O)C(O)CCC(O)CC(O)CC(O)CC(=O)O[C@H]1C)CC(O)C2C(=O)O` (some centres unmarked) [Nystatin, reference compound] was tested, and the “MIC (anti-fungicidal activity) A. n.” value [5] was 100 µg/mL (≈ 108 µM) and the “MIC (anti-fungicidal activity) C. a.” value [6] was 100 µg/mL (≈ 108 µM).
